Measured values as given in ChEMBL document CHEMBL3784941, “Rational Design, Synthesis, and Preliminary Structure-Activity Relationships of α-Substituted-2-Phenylcyclopropane Carboxylic Acids as Inhibitors of Salmonella typhimurium O-Acetylserine Sulfhydrylase” (J Med Chem, 2016).
pIC50, pKd: −log10 of the molar value. Blank lines part the entries; values can stand above or below the compound they belong to. The source made the active and inactive calls. No cut-off for these calls is given here.

How the values were obtained:
[1] = Binding affinity to recombinant Salmonella typhimurium His6-tagged OASS-A expressed in Escherichia coli by fluorimetric titration method; set-up: species or system Salmonella enterica subsp. enterica serovar Typhimurium
How it was run: (§1)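 OASS coenzyme fluorescence titrated with ligand. Conditions were 0.5−1.0 μM enzyme in 100 mM Hepes, pH 7.0, at 20 °C. Excitation was at 412 nm and the emission spectra were recorded. Intensity at 500 nm, minus the ligand-free signal, was fitted to a single-site binding isotherm to give Kdiss.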

[2] = Binding affinity to recombinant Salmonella typhimurium His10-tagged OASS-B expressed in Escherichia coli by fluorimetric titration method; set-up: species or system Salmonella enterica subsp. enterica serovar Typhimurium; how it was run: as §1
[3] = Inhibition of recombinant Salmonella typhimurium His6-tagged OASS-A expressed in Escherichia coli using OAS as substrate by discontinuous assay; set-up: species or system Salmonella enterica subsp. enterica serovar Typhimurium
[4] = Inhibition of recombinant Salmonella typhimurium His10-tagged OASS-B expressed in Escherichia coli using OAS as substrate by discontinuous assay; set-up: species or system Salmonella enterica subsp. enterica serovar Typhimurium
[5] = system: Salmonella enterica subsp. enterica serovar Typhimurium; test: Binding affinity to recombinant Salmonella typhimurium His6-tagged OASS-A expressed in Escherichia coli at <20 uM by fluorimetric titration method; how it was run: as §1
[6] = Solubility in 100 mM HEPES buffer at pH 7 containing 1% DMSO at >20 uM at 20 degC; assay type: physicochemical

Compound: Cc1ccc(C[C@]2(C(=O)O)C[C@@H]2c2ccccc2)cc1 (racemic)
pKd [1]: 7.11
pKd [2]: 5.92

Compound: O=C(O)[C@@]1(Cc2ccc(Cl)cc2)C[C@@H]1c1ccccc1 (racemic)
pKd [1]: 6.81
pKd [2]: 6.12

Compound: O=C(O)[C@@]1(CCc2ccccc2)C[C@@H]1c1ccccc1 (relative stereo)
pKd [1]: 4.85
pKd [2]: 4.57

pIC50 [3]: 7.00
pIC50 [4]: 6.30
Compound: O=C(O)[C@]1(Cc2ccc(Cl)cc2)C[C@H]1c1ccccc1
pKd [1]: 7.27
pKd [2]: 6.38

Compound: O=C(O)[C@@]1(Cc2ccccc2)C[C@@H]1c1ccccc1
pKd [1]: 4.30
pKd [2]: 3.71

Compound: O=C(O)[C@H]1C[C@@H]1c1ccccc1 (relative stereo)
pKd [1]: 5.04
pKd [2]: 3.83

Compound: O=C(O)[C@]1(Cc2ccccc2)C[C@H]1c1ccccc1
pKd [1]: 7.17
pKd [2]: 5.78

Compound: O=C(O)[C@@]1(Cc2ccccc2)C[C@@H]1c1ccccc1 (racemic)
pKd [1]: 6.70
pKd [2]: 5.39

Compound: CC[C@@]1(C(=O)O)C[C@H]1c1ccccc1
pKd [1]: 4.92
pKd [2]: 3.07

Compound: H-MNLNI-OH
pKd [1]: 3.92
pKd [2]: 2.52

Compound: Cc1ccc(C[C@]2(C(=O)O)C[C@@H]2c2ccccc2)cc1
pKd [1]: 4.09
pKd [2]: 3.92

Compound: Cc1ccc(C[C@@]2(C(=O)O)C[C@H]2c2ccccc2)cc1
pKd [1]: 7.55
pKd [2]: 6.31

pIC50 [3]: 4.85
pIC50 [4]: 4.32
Compound: O=C(O)[C@@]1(Cc2ccc(Cl)cc2)C[C@@H]1c1ccccc1
pKd [1]: 4.08
pKd [2]: 3.82

Activity [5]: inactive
solubility [6]: Insoluble
Compound: CCOC(=O)[C@@]1(Cc2ccccc2)C[C@@H]1c1ccccc1 (relative stereo)

Compound: CC[C@]1(C(=O)O)C[C@@H]1c1ccccc1 (racemic)
pKd [1]: 4.82
pKd [2]: 3.14

Compound: CC[C@]1(C(=O)O)C[C@@H]1c1ccccc1
pKd [1]: 2.92
pKd [2]: < 2.70
